Assay outcomes (PubChem BioAssay)
DNMT1 inh: human DNMT1 methyltransferase inhibitors, primary screen, biochemical, molecular beacon, fluorescence, HinP1I cleavage, uHTS; inhibition (reported as % activation of signal), % at 10 µM; DNA (cytosine-5)-methyltransferase 1 (Homo sapiens), P26358; hit rate 0.83% among 360,000; in the data active = inhibition above about 50%
STEP block: STEP phosphatase inhibitors, primary screen, biochemical, fluorescence intensity, uHTS; AID 588621, 2011; Tyrosine-protein phosphatase non-receptor type 5 (Homo sapiens), P54829; inhibition, % at 20 µM; recombinant STEP, OMFP fluorogenic substrate; hit rate 0.25% among 360,000;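 active = inhibition at 20 µM, scaled per plate between control wells, above about 37%, limit read from the data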;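 also: 0% = DMSO with enzyme and substrate and 100% = substrate only without enzyme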
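material = STEP tyrosine phosphatase | reagent = fluorogenic phosphatase substrate OMFP at 25 µM final | doses = single compound dose of 20 µM, 1% DMSO final | schedule = 20 min reaction, room temperature, in the dark | measured by = fluorescence, 480/540 nm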
LMPTP inh: LMPTP phosphatase inhibitors, primary screen, biochemical, fluorescence intensity, uHTS. recombinant LMPTP-A, OMFP fluorogenic substrate. inhibition, % at 20 µM. hit rate 0.22% among 360,000. AID 651560, 2012;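 active = compounds that cut the enzyme signal by at least half of the control window in the single-dose screen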;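 also: plate controls were DMSO wells with enzyme plus substrate for no effect and substrate without enzyme for full effect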
Target sequence (P24666 whole entry, looked up): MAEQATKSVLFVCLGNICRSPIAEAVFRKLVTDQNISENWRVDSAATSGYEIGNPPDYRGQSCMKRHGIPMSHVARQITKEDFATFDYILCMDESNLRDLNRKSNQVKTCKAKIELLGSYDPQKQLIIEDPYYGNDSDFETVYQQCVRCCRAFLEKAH
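Test system: LMPTP-A phosphatase enzyme. Amount: LMPTP-A at 0.625 nM final in the reaction. Reagent: OMFP substrate, 400 µM final. Times: 50 min at room temperature. Signal: endpoint fluorescence intensity from OMFP dephosphorylation. Read-out basis: % inhibition. Benchmarks: no-enzyme and uninhibited controls.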
SUMO1-SIM PPI: modulators of SUMO1 protein-protein interactions, primary screen, biochemical, uHTS; Small ubiquitin-related modifier 1 (Homo sapiens), P63165; SUMO1 binding to a labelled peptide, TR-FRET, 1 h; inhibition, % at 20 µM; AID 602429, 2012; hit rate 0.33% among 360,000; in the data active = inhibition above about 37%
Target sequence (P63165 whole entry, looked up): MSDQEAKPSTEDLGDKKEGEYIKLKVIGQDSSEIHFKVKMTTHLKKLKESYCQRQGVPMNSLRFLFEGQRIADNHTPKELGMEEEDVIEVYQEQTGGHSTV
Scp1 inh: Scp-1 phosphatase inhibitors, primary screen, biochemical, colorimetric, uHTS; hit rate 0.88% among 340,000; inhibition, % at 20 µM; AID 493091, 2011; Carboxy-terminal domain RNA polymerase II polypeptide A small phosphatase 1 (Homo …; Recombinant Scp1, phosphopeptide, malachite green phosphate absorbance;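 active = inhibition above about 50% at 20 µM, limit read from the data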;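 also: plate controls were DMSO wells with enzyme for no effect and wells lacking enzyme for full effect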
Target sequence (Q9GZU7 76-261 limits assumed): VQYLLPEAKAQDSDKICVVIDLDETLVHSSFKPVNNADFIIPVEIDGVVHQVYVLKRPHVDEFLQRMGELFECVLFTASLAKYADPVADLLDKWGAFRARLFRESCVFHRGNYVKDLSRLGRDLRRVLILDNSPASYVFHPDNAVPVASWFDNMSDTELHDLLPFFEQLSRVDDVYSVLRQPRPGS
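Test system: SCP-1 catalytic domain; Buffer or medium: Acidic Tris acetate buffer with magnesium and detergent; Also added: Phosphorylated 17-residue peptide substrate; Compound: single 20 µM dose, 1% DMSO; Schedule: enzyme reaction 45 min at room temperature, colour 5 min, stabilisation 30 min; Signal: Phosphate-binding colour reagent, absorbance read at 630 nm.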
* = called active by the depositor; . = no result shown. In the library only some 1.8% were active in any assay of this set; here they are far more common.

SMILES | DNMT1 inh | STEP block | LMPTP inh | SUMO1-SIM PPI | Scp1 inh
C=C(C)C(=O)Nc1cccc(C2=NOC3(C2)C[C@@H](C(N)=O)N(C(=O)c2ccc(Cl)cc2)C3)c1 (some centres not stated) | . | . | . | . | 71*
Nc1nc(=S)c2ncn(C3OC(CO)C(O)C3O)c2[nH]1 (configuration not stated) | 80* | 43* | 26 | 19 | 77*
COC(=O)c1ccc(NC(=O)Nc2ccc([N+](=O)[O-])cc2)cc1 | 1 | 24 | 85* | 0 | 8
O=[N+]([O-])c1cccc(-c2nnc(-c3ccccc3F)o2)c1 | 4 | 2 | 0 | -29 | -4
Nc1ccc(N)c(C(=O)O)c1 | 117* | 96* | 81* | 105* | 96*
O=S(=O)(Nc1ccccc1F)c1cccc(NC(=S)NCCN2CCOCC2)c1 | -4 | 92* | 5 | 3 | -7
O=C(CSc1nnnn1-c1ccccc1)Nc1nsc(-c2ccccc2)n1 | -1 | 0 | 0 | 1 | 1
Cc1ccc(-n2sc3ccccc3c2=O)cc1 | 5 | -3 | 0 | 2 | 64*
CCn1c(CSc2ncccn2)nnc1SCC(=O)N1CCc2ccccc21 | -1 | 1 | -1 | 1 | -4
O=S1(=O)N[C@H](Cc2ccccc2)COc2cc(N3CCC[C@@H]3CO)ccc21 | . | . | -1 | 0 | .
O=c1nc2c(-c3cccc(Br)c3)n[nH]n2c2ccccc12 | 1 | -2 | 6 | 45* | 6
Cc1ccc(Nc2nc(-c3ccc(S(=O)(=O)N4CCCC4)cc3)cs2)cc1C | -14 | 0 | 4 | -2 | -1
Cc1cc(C)c(S(=O)(=O)/N=C2\C=C(Nc3ccc(C(=O)O)cc3)C(=O)c3ccccc32)c(C)c1 | 36 | 6 | 6 | 58* | 36
COC(=O)Cn1c(=NC(=O)c2cc(-c3cccs3)nc3ccccc23)sc2cc(S(N)(=O)=O)ccc21 | -21 | -4 | 3 | -6 | 4
c1ccc(CNc2nc(NCCc3ccncc3)c3sccc3n2)cc1 | -2 | 4 | 87* | -1 | .
O=C(CCCN1C(=O)/C(=C/c2ccc3c(c2)OCO3)SC1=S)Nc1ccc(C(=O)O)cc1 | 0 | 13 | 22 | -22 | -8
CN(Cc1ccccc1)C(=O)c1ccc(NC(=O)Cc2ccc(NC(=O)C3CCCN(C(=O)c4ccccc4)C3)cc2)cc1 (configuration not stated) | -5 | 1 | 0 | -4 | -4
CCOC(=O)c1ccc(NC2=CC(=O)C(=O)c3ccccc32)cc1 | 56* | 28 | 10 | 41* | 25
O=C(c1ccc2nc(-c3ccco3)c(-c3ccco3)nc2c1)N1CCN(c2ncccn2)CC1 | 28 | 9 | 26 | 34 | 95*
O=C(CN1C(=O)/C(=C/c2ccco2)SC1=S)Nc1ccc(C(=O)O)c(O)c1 | 95* | 64* | 43 | 78* | 50
Cc1ccc2c(c1C)-c1c(ccc(C)c1C)C(=O)C2=O | 95* | 5 | 8 | 49* | -16
Cc1ccc(NC(=O)C(C)Sc2nnc3ccccn23)cc1 (configuration not stated) | -1 | -1 | 0 | -1 | 2
NC(=O)c1ccc(NC(=O)CSC2=Nc3ccccc3C3CC=NN23)cc1 (configuration not stated) | -1 | -2 | 0 | 47* | -5
O=C(Nc1cc(C(=O)Nc2ccccc2C(=O)O)cc(C(=O)Nc2ccccc2C(=O)O)c1)c1ccccc1 | 7 | 18 | 0 | 42* | 4
Cc1ccccc1NC(=O)CSc1nnc2ccc(-c3ccccn3)nn12 | 1 | 1 | -2 | -9 | 0
SMILES | DNMT1 inh | STEP block | LMPTP inh | SUMO1-SIM PPI | Scp1 inh
Cc1cc(C)c(S(=O)(=O)Nc2nccs2)c(C)c1 | 1 | -1 | -1 | 43* | -10
Cc1ccc(C)c(C(=O)CN2Cc3ccccc3C2=O)c1 | 0 | 0 | 0 | 46* | -9
CC(C)CC(=O)Nc1ccc(C(=O)COC(=O)CN2C(=O)NC3(CCCCC3C)C2=O)cc1 (configuration not stated) | 10 | 0 | 2 | 7 | 45
CCSc1nc(C)nc2sc(C)c(C)c12 | 24 | 4 | 1 | 79* | -12
CC1(C(=O)NS(=O)(=O)Cc2ccccc2)CCN1C(=O)c1ccc(C2CCCCC2)cc1 (configuration not stated) | 1 | 0 | -2 | 2 | .
CCn1c(CSc2ncccn2)nnc1SCC(=O)N1CCCCC1 | 1 | -2 | -3 | 1 | 4
Cc1cnc(C(=O)OCC(=O)Nc2ccccc2-c2ccccc2)cn1 | -1 | 0 | -2 | 7 | -4
COCCNc1ncnc2c1ncn2[C@H]1CN(Cc2ccc(-c3ccccc3)cc2)C[C@@H](CO)O1 | 1 | -1 | 0 | -4 | .
CCN(CC)Cc1cc(Nc2c3ccccc3nc3c4ccccc4n(C)c23)cc(CN(CC)CC)c1O | 20 | 3 | 77* | -47 | -8
N#Cc1ccc(CSc2nnc(NC(=O)c3ccc4ncsc4c3)s2)cc1 | 3 | 0 | 8 | 40* | 5
COc1ccc2c(c1)c(=O)oc1cc(OCC(=O)N3CCC(C)CC3)ccc12 | 63* | 0 | 13 | 7 | 77*
Cc1c(/C=N/Nc2ccc([N+](=O)[O-])cn2)c2ccccc2n1Cc1ccccc1 | 51* | 4 | 8 | -15 | -11
CCCCC(=O)OCC(=O)c1ccc(OCC)cc1 | -3 | 1 | -1 | -3 | -7
O=C(COc1ccccc1Cl)Nc1cc(NC(=O)COc2ccccc2Cl)cc(C(=O)O)c1 | 4 | 30 | 31 | 20 | 73*
O=C(NCc1ccccn1)C1CCN(S(=O)(=O)c2ccccc2)CC1 | 2 | -1 | -3 | -1 | -1
NC(=O)c1cc[n+](CC2=C(C(=O)O)N3C(=O)[C@@H](NC(=O)C(c4ccccc4)S(=O)(=O)[O-])[C@H]3SC2)cc1 (some centres not stated) | 98* | 97* | 15 | 82* | 85*
Cc1c2cc[n+](CCN3CCCCC3)cc2c(C)c2c1[nH]c1ccc(O)cc12 | 1 | 5 | 48 | 92* | -10
O=C(Nc1cccc(S(=O)(=O)NC2=NCCCCC2)c1)c1ccc(Cl)cc1 | 2 | 2 | 0 | 8 | -5
Cc1ccc(NC(=O)C2CCN(C(=O)c3ccc(F)cc3)CC2)nc1 | -7 | 0 | 1 | -2 | -7
Nc1nn2cc(-c3ccc(Br)cc3)nc2c2ccccc12 | -3 | -4 | 3 | 65* | 0
COc1ccc(N2CCN(C(=O)COC(=O)CCOc3ccc(C(C)(C)C)cc3)CC2)cc1 | 4 | -1 | -2 | 0 | -2
